PMC5497724 (Cancer Science, 2017)

How the values were obtained:
[1] = SCID mice, 4.4 mg/kg i.v.; 40% ethanol, 5% PEG 400, 55% normal saline; cited from earlier work
[2] = rats, given orally; cited from earlier work
HT1080 cells = experiment: Western blot analysis of PI3K pathway and histone acetylation; format: cell-based, human; details: 3 h
Method in brief: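 HT1080 cells in RPMI-1640 with 10% FBS were handled as in the proliferation assay: 8 × 10³ cells seeded, 24 h at 37°C. Cells were treated 3 h with test compound (in DMSO) at various concentrations. Reference treatments were 2.5 μM SAHA, 1 μM GDC-0941 or both. Western blots probed phospho-AKT (Ser473, Thr308), AKT, phospho-S6, S6, acetyl-histone H3 and β-actin.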

## C/C=C1\NC(=O)[C@H]2CSSCC/C=C/[C@H](CC(=O)N[C@H](C(C)C)C(=O)N2)OC(=O)[C@H](C(C)C)NC1=O [FK228, Romidepsin]
[1]
  AUC: 1.123 µg·h/mL
[2]
  drug levels after oral dosing vs i.v.: lower and more erratic drug levels than i.v. treatment

## CS(=O)(=O)N1CCN(Cc2cc3nc(-c4cccc5[nH]ncc45)nc(N4CCOCC4)c3s2)CC1 [GDC0941]
HT1080 cells
  phosphorylation of AKT and S6 (Western blot): inhibited the phosphorylation of AKT and S6 ribosomal protein

## O=C(CCCCCCC(=O)Nc1ccccc1)NO [SAHA, Suberoylanilidehydroxamic acid]
HT1080 cells
  acetylation of histone H3 (Western blot): promoted acetylation of histone H3
